# Screening data deposited in PubChem by several laboratories.
# Hck Nef HTS – human Hck-Nef kinase inhibition | actives 0.68% (n = 220,000) | inhibition, % at 20 µM | Recombinant Hck-YEEI plus Nef, Z-Lyte FRET kinase assay | P08631;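 active means Hck-Nef kinase inhibition above about 50%, limit read from the data; inactive means inhibition below that limit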;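 further: 0% = DMSO with Hck plus Nef and 100% = Hck alone without Nef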
# Target sequence (P08631 whole entry, looked up): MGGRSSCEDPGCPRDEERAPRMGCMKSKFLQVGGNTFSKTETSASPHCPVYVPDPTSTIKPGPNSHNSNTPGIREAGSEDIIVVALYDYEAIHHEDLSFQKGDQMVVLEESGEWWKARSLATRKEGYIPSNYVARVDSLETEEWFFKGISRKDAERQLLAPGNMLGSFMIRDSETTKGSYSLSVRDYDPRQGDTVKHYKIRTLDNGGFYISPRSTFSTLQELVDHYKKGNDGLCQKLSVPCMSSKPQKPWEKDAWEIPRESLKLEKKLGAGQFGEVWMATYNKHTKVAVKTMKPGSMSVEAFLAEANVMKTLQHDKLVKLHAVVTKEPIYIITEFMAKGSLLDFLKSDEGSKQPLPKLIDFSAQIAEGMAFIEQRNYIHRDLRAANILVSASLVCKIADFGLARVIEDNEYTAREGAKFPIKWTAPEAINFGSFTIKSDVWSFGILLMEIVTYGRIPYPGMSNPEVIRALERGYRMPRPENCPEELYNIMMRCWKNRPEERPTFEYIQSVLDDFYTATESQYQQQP
# Runt-SMMHC FRET – Runt domain-CBFb-SMMHC interaction inhibition; Q01196+Q13951; Cerulean-Runt/Venus-CBFb-SMMHC FRET ratio 530/480, 1 h; inhibition, % at 20 µM; actives 0.74% (n = 220,000); AID 1434;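 active means mean inhibition across duplicate retests at 20 µM reaching about 50%, limit read from the data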;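 further: 0% = DMSO wells and 100% = wells with excess untagged CBFb-SMMHC; inhibitors lower the FRET ratio by blocking Runt binding to CBFb-SMMHC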
# Runt-CBFb FRET – inhibitors of human RUNX1 Runt domain binding to CBFb | Q01196+Q13951 | Cerulean-Runt/Venus-CBFb FRET ratio 530/480, 1 h | inhibition, % at 20 µM | actives 0.46% (n = 220,000) | AID 1496;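 active means inhibition over about 50% at 20 µM in the single-dose screen, limit read from the data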;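 further: 0% = DMSO wells and 100% = excess unlabeled CBFb competitor control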
#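 Reagent – Venus-CBFb binding partner, 100 nM · Assay system – Cerulean-tagged RUNX1 Runt domain (FRET donor) fusion protein · Input – 100 nM per protein · Incubation – two 1 h room-temperature incubations shielded from light · Measured by – FRET fluorescence · Medium – Tris buffer pH 7.5 with salts and BSA · Benchmarks – unlabeled CBFb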
# RanGTP-Impb inh – disruptors of Ran-importin-beta complex formation – biochemical, FRET, CFP-Ran, YFP-importin-beta, homogeneous, primary screen. AID 2216. inhibition, % (test concentration not listed). actives 1.1% (n = 300,000). cell-free CFP-Ran/YFP-importin-beta FRET ratio;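 active means more than half of the replicate wells show a fall in the fluorescence ratio signal beyond about 16%, limit read from the data, passing the limit was not always enough; inconclusive means exactly half of the replicate wells pass the set limit; inactive means fewer than half of replicates pass the limit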;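 further: 0% = DMSO wells and 100% = Ran loaded with GDP instead of GTP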
# Hck Nef conf – Hck-Nef kinase inhibition, confirmation | calls only at 10 µM | actives 28% (n = 1,300) | Recombinant Hck-YEEI:Nef, Z-Lyte FRET kinase assay | AID 463188 | shares compounds with Hck Nef HTS;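 active means average inhibition of at least 50%, with Z-scores no higher than 3 in both the phospho-tyrosine peptide and fluorescence counterscreens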
# Starred values were filed as active, the others as inactive; i = inactive; ? = inconclusive; · = not tested or not shown; + = active, no number. This is a sample that favours compounds with a hit; in the whole collection about 1.7% have one here.
SMILES,Hck Nef HTS,Runt-SMMHC FRET,Runt-CBFb FRET,RanGTP-Impb inh,Hck Nef conf
Cc1ccc(NC(=O)c2cccc(NC(=O)CC3SC(N4CCCCC4)=NC3=O)c2)nc1 (centres undefined),·,·,·,0,·
Oc1csc(Cc2nc(-c3ccc(-c4ccccc4)cc3)cs2)n1,0,-50,-14,-6,·
Nc1nonc1C(=O)NCCNCc1ccccc1OCc1ccc(F)cc1,1,-2,1,18*,·
CC/C(C)=N/Nc1nc(-c2cc3cccc(OC)c3oc2=O)cs1,57*,-14,11,0,i
COc1cc(/C=C2\SC(=N)N(c3ccc(F)cc3)C2=O)ccc1O,77*,-82,-36,-1,i
COc1cccc(N=c2oc3ccc(OC)cc3cc2-c2nc3ccccc3[nH]2)c1,99*,-20,-17,-3,+
Cn1c(-c2cc3ccccc3oc2=O)nc2ccccc21,-3,1,0,-2,·
CC1=NOC(=O)/C1=C\c1ccc(-c2ccc(Br)cc2)o1,113*,24,·,1,i
Cc1ccc(N=Cc2cc(Cc3ccccc3Cl)cc([N+](=O)[O-])c2O)c(O)c1,56*,-44,-18,-7,i
COc1cc(OC)cc(C(=O)N=c2sc3ccccc3n2C)c1,81*,-6,-4,2,i
Fc1cccc(/C=N/Nc2ccccn2)c1,26,-8,-1,4,·
COc1cccc(CN(C(=O)/C=C/c2ccco2)C2CCS(=O)(=O)C2)c1 (centres undefined),·,·,·,-4,·
CC(C)n1cc(/C=N/Nc2ccc(Cl)c(C(=O)O)c2)c2ccccc21,·,·,·,-1,·
COc1ccc(N=c2oc3cc(O)ccc3cc2C(=O)Nc2ccccn2)cc1OC,84*,92*,55*,5,i
CC(C)Nc1ccc(Nc2ccnc3cc4ccccc4cc23)cc1,69*,8,7,2,+
CC1(C)CC(=O)C=C(Nc2ccc(F)c(Cl)c2)C1,·,·,·,4,·
O=C(Cc1nc(-c2ccc([N+](=O)[O-])cc2)cs1)Nc1ccccc1,0,-4,0,-3,·
CC(=O)Oc1ccc2c(C)cc(=O)oc2c1,86*,19,9,0,i
COc1ccc(-c2cc(C(=O)NCC3CCCO3)c3ccccc3n2)cc1 (centres undefined),1,1,0,-3,·
Cc1ncc(CO)c(/C=N/NC(=O)c2cc(Br)ccc2O)c1O,9,-25,1,2,·
CN1CCN(c2cc(-c3ccccc3)nc3cc(-c4ccc(F)cc4)nn23)CC1,7,3,-6,0,·
CCOC(=O)C1=C(CSc2nc(C)ccc2C#N)OC(N)=C(C#N)C1c1cccc(OC)c1OC (centres undefined),0,8,24,18*,·
COc1ccc(-c2nnn(CC(=O)NCCc3ccc(OC)c(OC)c3)n2)cc1,97*,-1,0,1,i
COc1ccc(C(=O)Nc2cccc3c2CCCC3)cc1OC,·,·,·,8,·
Cc1cccc(NC(=O)c2cc3c(=O)n4ccccc4nc3s2)c1,·,·,·,-26,·
SMILES,Hck Nef HTS,Runt-SMMHC FRET,Runt-CBFb FRET,RanGTP-Impb inh,Hck Nef conf
CCC12CN3CC(CC)(CN(C1)C3c1ccc([N+](=O)[O-])o1)C2=O (centres undefined),50*,-2,1,4,i
O=c1[nH]c(=S)[nH]c(O)c1N=Nc1ccc(-c2ccccc2)cc1[N+](=O)[O-],68*,-23,-20,-18,i
COc1ccc(OC)c(NC(=S)NCCCN2CCOCC2)c1,-2,-4,-2,-7,·
CCC1(c2ccccc2)NC(=O)N(CC(=O)Nc2ccccc2C(=O)N2CCCCC2)C1=O (centres undefined),·,·,·,-1,·
CCN1CCCc2cc(CN(CCN3CCOCC3)C(=S)Nc3ccc(OC)c(OC)c3)ccc21,52*,-4,-4,1,i
O=C(C[n+]1ccc2ccccc2c1)c1cccc2ccccc12,20,1,0,-6,·
CCC(C)Sc1nnc(NS(=O)(=O)Cc2ccccc2)s1 (centres undefined),·,·,·,1,·
Cc1oc(-c2ccc(Cl)cc2)cc1-c1nn2c(-c3ccoc3C)nnc2s1,59*,18,32,-2,·
CSc1nsc(/C=C/Nc2ccc(F)cc2F)c1C#N,51*,6,10,·,i
CC[C@H](C)NC(=O)CCCCCn1c(=S)[nH]c2c([nH]c3ccc(OC)cc32)c1=O,52*,0,-2,-1,i
N#Cc1c(NC(=O)CN2CCN(S(=O)(=O)c3ccc4c(c3)OCCO4)CC2)sc2c1CCC2,53*,-8,-3,2,i
COc1ccccc1OCC(=O)OC/C(O)=C(\C#N)c1nc2ccccc2[nH]1,2,0,1,3,·
CCSc1ccc(-c2nn(-c3ccccc3)cc2/C=C(/C#N)C(=O)NCCCOC)cc1,0,60*,24,·,·
CCN1CCCc2cc(CN(CCN3CCOCC3)C(=S)Nc3ccccc3OC)ccc21,-62,-2,-7,3,·
CCN(C(=O)c1cc2c(=O)n3ccccc3nc2n1CCCOC)C1CCCCC1,·,·,·,2,·
COc1ccccc1CCC(=O)Nc1cc(S(=O)(=O)N2CCOCC2)ccc1N1CCCC1,·,·,·,0,·
CC(C)(C)c1cccc(C2(O)C(=O)c3ccccc3C2=O)c1O,17,4,0,1,·
Cc1cccc(OCCCn2c(CO)nc3ccccc32)c1,3,3,2,-2,·
COc1ccc(NC(=S)N2CCN(CCN3C(=O)c4cccc5cccc(c45)C3=O)CC2)cc1,129*,-2,-1,3,i
COc1cccc(OC)c1C(=O)OCCCOC(=O)c1c(OC)cccc1OC,·,·,·,0,·
Oc1ccc(N2Cc3ccccc3C2)cc1,·,·,·,5,·
O=C(O)C(Cc1ccccc1)N1C(=O)/C(=C/c2cccc3ccccc23)SC1=S (centres undefined),63*,-11,-8,·,·
CC1=CC(C)[C@H](/C=N/n2c(=O)[nH]c3c([nH]c4ccc(Br)cc43)c2=O)C(C)C1 (some centres undefined),61*,4,·,-55,i
CN(C)S(=O)(=O)c1ccc(Cl)c(NC(=O)CN2C(=O)NC(C)(C3CC3)C2=O)c1 (centres undefined),-3,-1,3,3,·
CC(=O)Nc1cccc(N/C=C(\C=O)c2nc3ccccc3o2)c1,7,66*,26,1,·
CN=c1scc(-c2ccccc2F)n1/N=C/c1ccc(O)c(O)c1O,122*,18,44,2,i
CSc1sc(-c2ccnc(SCCS(C)(=O)=O)n2)c(-c2ccccc2)c1C#N,72*,34,2,-1,i
CCC1CCCCN1CCCNC(=O)c1ccc(CS(=O)(=O)c2ccc(Br)cc2)o1 (centres undefined),·,·,·,0,·
CSc1nc(N)c(C#N)c(-c2ccc(Cl)cc2)c1C#N,0,-6,-3,5,·
